Assay results taken from ChEMBL document CHEMBL1143594, “Selective estrogen receptor modulators in the ruthenocene series. Synthesis and biological behavior” (J Med Chem, 2005).

Experiments:
[1] = biological target: Estrogen receptor beta (Homo sapiens) (UniProt Q92731); test: Relative binding affinity for Estrogen receptor beta
[2] = Octanol-water partition coefficient (logP) of the compound measured by RP-HPLC; type: physicochemical
Summary of the method: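 Reverse-phase HPLC capacity factors measured in an organic phase of 85%-60% methanol containing 0.25% octanol, against an aqueous phase of 0.15% n-decylamine in 0.02 M MOPS pH 7.4 made with octanol-saturated water. Extrapolated to 100% aqueous to give kNw. log Po/w = 0.13418 + 0.98452 log kNw.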

Chain of Estrogen receptor beta (Homo sapiens) (Q92731 whole entry): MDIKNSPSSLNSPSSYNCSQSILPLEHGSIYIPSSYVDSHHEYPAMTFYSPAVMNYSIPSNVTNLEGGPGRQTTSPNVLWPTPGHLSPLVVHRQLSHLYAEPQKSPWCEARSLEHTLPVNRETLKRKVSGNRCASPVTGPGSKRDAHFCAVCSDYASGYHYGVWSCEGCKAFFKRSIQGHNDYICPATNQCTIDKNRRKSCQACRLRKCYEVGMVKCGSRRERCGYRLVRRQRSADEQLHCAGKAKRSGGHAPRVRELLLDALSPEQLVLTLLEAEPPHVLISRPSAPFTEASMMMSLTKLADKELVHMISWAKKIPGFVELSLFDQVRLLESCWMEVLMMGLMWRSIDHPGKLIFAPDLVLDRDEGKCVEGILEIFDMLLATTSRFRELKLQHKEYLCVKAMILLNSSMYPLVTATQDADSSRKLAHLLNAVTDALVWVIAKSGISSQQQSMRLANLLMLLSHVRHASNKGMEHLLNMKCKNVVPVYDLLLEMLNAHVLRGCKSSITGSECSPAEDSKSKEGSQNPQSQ

| Structure (SMILES) | relative binding affinity (RBA) [1] | logP [2] |
| --- | --- | --- |
| CC/C(=C(/c1ccc(O)cc1)c1ccc(OCCN(C)C)cc1)c1ccccc1 [listing 1 of 3 here] | 18.5 |  |
| CC/C(=C(/c1ccc(O)cc1)c1ccc(OCCN(C)C)cc1)c1ccccc1 [listing 2 of 3 here] |  | 3.2 |
| CC/C(=C(/c1ccc(O)cc1)c1ccc(OCCN(C)C)cc1)c1ccccc1 [listing 3 of 3 here] |  | 3.4 |
| C[C@]12CC[C@@H]3c4ccc(O)cc4CC[C@H]3[C@@H]1CC[C@@H]2O [ESTRADIOL] | 100 | 3.5 |
